Measured values as given in the EternaBench riboswitch data.

Tested on: MS2 coat protein
Assay: apparent Kd, MS2 coat protein; higher = weaker binding; RNA-MaP array; FMN 200 µM where present
In short: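 On Illumina sequencing-chip clusters, designs were transcribed by stalled E. coli RNA polymerase and titrated with SNAP-549-labelled MS2 coat protein (0.7 or 1.5 nM, doubling to 3 µM), without and then with constant ligand, in 100 mM Tris-HCl pH 7.5, 80 mM KCl, 4 mM MgCl2, BSA, DTT, yeast tRNA and Tween-20. Apparent Kd is the median of filtered per-cluster curve fits to green signal normalised to red-channel RNA signal and control-cluster median Fmax.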

[1] = designed as: OFF switch for flavin mononucleotide, no ligand
[2] = ligand present: flavin mononucleotide, designed as: OFF switch for flavin mononucleotide
[3] = designed as: ON switch for flavin mononucleotide, no ligand
[4] = ligand present: flavin mononucleotide, designed as: ON switch for flavin mononucleotide

“GCGUUUGUAUCACAUGUAUUACAUGAGGAUCACCCAUGUUACUAGGAUAUGUAUUAGUAUUAUCAACAGAAGGAGUAAGAACGC” was tested, and the “apparent Kd” value [1] was 17.5 nM and the “apparent Kd” value [2] was 18.3 nM.

“CGCUGUCACGCAGGAUAUGCAUUGGAUUACAAUGCAGAAGGGCGAUCACAUGAGGAUCACCCAUGUGUAGACAGUGAAUAAGAG” was tested, and the “apparent Kd” value [3] was 611 nM and the “apparent Kd” value [4] was 49.6 nM.

For “GCACGGAAAGGAUAUGCACGGCUAGCUCGCGUUUUUGUGUGACAUGAGGAUCACCCAUGUAGAAGGUUCAGUGG”, the “apparent Kd” value [1] was 68 nM and the “apparent Kd” value [2] was 71.8 nM.

For “AGAAGACAUGAGGAUCACCCAUGUGCACGUGGAGGAGGAUAUGCUAGUAGAAGAUAGAAUGCAGAAGGCCUAAGAA”, the “apparent Kd” value [3] was 88 nM and the “apparent Kd” value [4] was 85.6 nM.

“AAUAUAAUAAGAGCUGGAAAUAAAACAUGAGGAUCACCCAUGUAGGAUAUCAGCACGAUAAGUGCUGAGAAGGACAACCAGCUC” was tested, and the “apparent Kd” value [1] was 14 nM and the “apparent Kd” value [2] was 15.1 nM.

“UUCAUUAACAUGAGGAUCACCCAUGUUGGCCAGUCUCACACCAGAAGGCACGUUGAGCACAGCAGUGAGGAUAUGGGUGACAUA” was tested, and the “apparent Kd” value [3] was 236 nM and the “apparent Kd” value [4] was 223 nM.

“GGAUAGGACAGAGGAUAUACGUGCUAGAGAUACUAGCAAAAUUUCCUCACAUGAGGAUCACCCAUGUAGAAGGCUGUCCCAUCG” was tested, and the “apparent Kd” value [1] was 15.3 nM and the “apparent Kd” value [2] was 327 nM.

“CGGCACGCAGGAUAUGCCUUUGAGUACAUGAGGAUCACCCAUGUCUUCACCCUCAUUAGGGCAGAAGGGCGAUAUC” was tested, and the “apparent Kd” value [1] was 24.4 nM and the “apparent Kd” value [2] was 32.2 nM.

“GUGUACAGAGGAUAUACUUAUGGAGUCACGAAAGUGGCUUCACAUGAGGAUCACCCAUGUAGAAGGCUGUACAC” was tested, and the “apparent Kd” value [1] was 28.1 nM and the “apparent Kd” value [2] was 31.1 nM.

In the case of “GCACGGUUGCUAGGAUAUCCUUGCGAUUAGCAAGGAGAAGGAGCACAUGAGGAUCACCCAUGUACCUCAAUAAUCCAUCCGUGC”, the “apparent Kd” value [1] is reported as 14.8 nM and the “apparent Kd” value [2] is reported as 14.2 nM.

With “UUUACGAAAGUCGAACGAUGUAGCAGAAGGACAUGAGGAUCACCCAUGUCAGCUGUAACAGCCAUGUAGGAUAUGCUACAUUUU” the “apparent Kd” value [1] was 5.37 nM and the “apparent Kd” value [2] was 6.12 nM.

In the case of “UGGAUGGUAUGAGGAUAUGCGCGCGAAACGCGCGCAGAAGGCGUGUCAAUAGACAUGAGGAUCACCCAUGUACUAUCCAUCCAA”, the “apparent Kd” value [3] is reported as 85.2 nM and the “apparent Kd” value [4] is reported as 9.82 nM.

With “AUCAUGUGAGGAUAUGUGAUCAACCUUCUGUAUAGAUGAUUACAGAAGGCACAUGAGGAUCACCCAUGUAGAUC” the “apparent Kd” value [1] was 70.9 nM and the “apparent Kd” value [2] was 79 nM.

With “GUUCUGUUAGGAUAUUGGAAAUCCGUAGCUGUGGCGCGCUUCAAGAAGGAACAUGAGGAUCACCCAUGUGAAAU” the “apparent Kd” value [1] was 25 nM and the “apparent Kd” value [2] was 25.4 nM.

In the case of “AAGUAACAUGAGGAUCACCCAUGUGAGGUGAGCGUAGGAUAUCGAGGAGGAAGGGUGGAGCGAGAAGGACGAGAGG”, the “apparent Kd” value [3] is reported as 362 nM and the “apparent Kd” value [4] is reported as 360 nM.

In the case of “UGUUAUUAGACAGGAUAUUGAAUGUUAAGUAUUAACAUGAGGAUCACCCAUGUAUUUCAUUCGUACAAGAAGGGUCAUGUUCCU”, the “apparent Kd” value [3] is reported as 166 nM and the “apparent Kd” value [4] is reported as 202 nM.

With “GGGUACAUCGGAGGAUAUCAUGUAAAUACAUGAGGAUCACCCAUGUCGAUGAAGACAUCGGAGAUUGAGAAGGCCGAUGUACCG” the “apparent Kd” value [3] was 1070 nM and the “apparent Kd” value [4] was 76.3 nM.

For “ACGUCACAUGAGGAUCACCCAUGUCAGGCCGGACUAGGAUAUUAUCAUGCAGCGUGACCGUGAGAAGGAGUUGGAU”, the “apparent Kd” value [3] was 104 nM and the “apparent Kd” value [4] was 82.2 nM.

For “AAGUGUGGAUGAGGAUAUCAGCUGUAACUGACGUCGACAUGAGGAUCACCCAUGUUGCUAAAGGGUGAGAAGGCAUUUGCGCAA”, the “apparent Kd” value [3] was 481 nM and the “apparent Kd” value [4] was 53.8 nM.

With “UGUCAUAUAUAGAAGGGUAGUAGGGAUUUACAUGAGGAUCACCCAUGUAUUAUAGGAUAUGUGUAUAGUUUUUAUUCAAGUAUA” the “apparent Kd” value [1] was 28.7 nM and the “apparent Kd” value [2] was 17.9 nM.

For “GACACUAUGUUUGUCAGAUAGAGAGAGGAUAUGGCUCAUGAGACAUGAGGAUCACCCAUGUAUAAUCAGAAGGCUCGAGUAGGA”, the “apparent Kd” value [3] was 12.5 nM and the “apparent Kd” value [4] was 9.56 nM.

With “UGUCCACAUGAGGAUCACCCAUGUCAGGAGGUGACAGGAUAUUGCGAAAAAAAAAAAAAGCAAGAAGGGUCUGAUU” the “apparent Kd” value [3] was 244 nM and the “apparent Kd” value [4] was 89.5 nM.

In the case of “GCAGUGUCAGGAUAUAGUUCGAGUUCGGAAAUGAGCUUGAGCUAGAAGGGACAUGAGGAUCACCCAUGUGCUGU”, the “apparent Kd” value [1] is reported as 38 nM and the “apparent Kd” value [2] is reported as 83.2 nM.

For “GGUGCACGCACAGGAUAUCCGGCGGAGCUCGUCGGAGAAGGGUGACAUGAGGAUCACCCAUGUACGUGCAAUCCAGUUUGAGAG”, the “apparent Kd” value [3] was 23.8 nM and the “apparent Kd” value [4] was 28.3 nM.

In the case of “ACAUGAGGAUCACCCAUGUAUUACAUGGUUAAGUUUAUUAACAGAAGGCGAAAUUACCACUUUUUCGAGGAUAUGUUUUCUAUA”, the “apparent Kd” value [1] is reported as 45.1 nM and the “apparent Kd” value [2] is reported as 58.4 nM.

In the case of “UUUUUAUAAUAGAAGGAGGACUUCAUGAGGAUCACCCAUGUGUUAGUACUUAGGAUAUGUAAUAACAUGAGGAUCACCCAUGUC”, the “apparent Kd” value [3] is reported as 45.3 nM and the “apparent Kd” value [4] is reported as 45.7 nM.

In the case of “AUGGAUAUCACAGGAUAUGCCAUGGAUACCAUGGCAGAAGGGUGAUCCAUCCUAUGUAAAUACAUGAGGAUCACCCAUGUGUCC”, the “apparent Kd” value [3] is reported as 16.1 nM and the “apparent Kd” value [4] is reported as 13.7 nM.

With “UUUUUACAUGAGGAUCACCCAUGUCAGGAUAUGUUUAUAUUUUAUUAUUUUAUUUUUUACAGAAGGGACUAUUA” the “apparent Kd” value [1] was 136 nM and the “apparent Kd” value [2] was 66.6 nM.

In the case of “AGUUGGCGAGGAUAUACAUGAGGAUCACCCAUGUGAAAUAUAAUAGUGAGGAAGAAAAGUAGAAGGCGCUGACA”, the “apparent Kd” value [1] is reported as 48.3 nM and the “apparent Kd” value [2] is reported as 281 nM.

With “UGAUCGAGAGAUCUUAGAUUCUGGUAGGAUAUAAAACAAUUGCGCUUUACAUGAGGAUCACCCAUGUAGAAGGACUAGAGUCUA” the “apparent Kd” value [1] was 6.72 nM and the “apparent Kd” value [2] was 5.96 nM.

In the case of “CGAAUGUAGACAGGAUAUCCUGGACAUGAGGAUCACCCAUGUGCAUAAAAUGGAGAAGGGUCACGGAGGCCCUGUGGGCAGGGU”, the “apparent Kd” value [3] is reported as 44.4 nM and the “apparent Kd” value [4] is reported as 9.21 nM.

With “GGGCGCCACGUAGGAUAUCUUCCGUAUGGGUCCCAUCAUAGCACAUGAGGAUCACCCAUGUGGGUAGAGAAGGACGGUUUGCCG” the “apparent Kd” value [1] was 221 nM and the “apparent Kd” value [2] was 59.5 nM.

In the case of “AUGUUAUUGGAAGGAUAUAGUUUACUAUUCUAACAUGAGGAUCACCCAUGUAACCUUAUGUGUAUCUAGAAGGUCCAUAACUUA”, the “apparent Kd” value [1] is reported as 54.6 nM and the “apparent Kd” value [2] is reported as 62.3 nM.

In the case of “UACAGCUCGACAGGAUAUACAUCACUGCUUCGGCAGUGUAUCUUAAUAACAUGAGGAUCACCCAUGUAGAAGGGUCGAGCUGUA”, the “apparent Kd” value [1] is reported as 18.1 nM and the “apparent Kd” value [2] is reported as 32.8 nM.

In the case of “AAAAGGUUAGGAUAUGCCCGCCGGGUGGGAAGGCCGGGUGGGUAGAAGGGACAUGAGGAUCACCCAUGUAUAAA”, the “apparent Kd” value [1] is reported as 47 nM and the “apparent Kd” value [2] is reported as 19.9 nM.

For “GCUGCUAUCGCAGGAUAUUACAUGGGAAAUAAGACAUGAGGAUCACCCAUGUUAAAUAUCGUAAAUAAGAAGGGCGAUAGCAGC”, the “apparent Kd” value [3] was 270 nM and the “apparent Kd” value [4] was 475 nM.

For “GGACGUCAGAUUAACAUGAGGAUCACCCAUGUCUUUUGACAUGAGGAUAUGGUUGGUAAUUCCAACCAGAAGGCAUGGACGUCC”, the “apparent Kd” value [3] was 1100 nM and the “apparent Kd” value [4] was 125 nM.

With “CAACGUGGAGGAUAUUAGCGAGACAACAUGAGGAUCACCCAUGUGGUACUCAUCUCCUCCUGAGAAGGCUACGCCC” the “apparent Kd” value [1] was 11.8 nM and the “apparent Kd” value [2] was 12.3 nM.

In the case of “GCCAUCGGGUGAGGAUAUAAAAUUAUAAUUAAAUUAGAAGGCACCUCAUAAGACAUGAGGAUCACCCAUGUAGUUAAGAUGGCA”, the “apparent Kd” value [3] is reported as 87.6 nM and the “apparent Kd” value [4] is reported as 29.5 nM.

“CGUAGGAUGCAGAAGGCAUGAACAUGAGGAUCACCCAUGUGAAAACACAUGAGGAUAUGCAUCCUACGAAAAGUGCGAAAGCAC” was tested, and the “apparent Kd” value [3] was 5.89 nM and the “apparent Kd” value [4] was 4.69 nM.

For “UCAACCGGCGCCGGUUAAACAUGAGGAUCACCCAUGUACUCCAGAAGGCCGCCCAAGAACGGAGUGGAGGAUAUGGAGGUUCUC”, the “apparent Kd” value [3] was 45.1 nM and the “apparent Kd” value [4] was 28.7 nM.

With “UUGUUAGGGAGAGGAUAUUGACAUGAGGAUCACCCAUGUAUUUGGGAGUGUUUACUGAAUUCUUACGAGAAGGCUUACGAAAUC” the “apparent Kd” value [1] was 264 nM and the “apparent Kd” value [2] was 186 nM.
